Where two headings read alike, the source gives them in different places.
How the values were obtained:
human BCKDK [1] = molecular target: T1, human BCKDK (Homo sapiens, UniProt O14874); test: BCKDK biochemical assay; settings: for maximum BCKDK inhibition in the biochemical assay: plateau of inhibition curve
How it was run: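 BCKDK freed of MBP tag by TEV cleavage. 11-point half-log test compound series (final 300 μM to 3 nM, 1% DMSO), in duplicate. Reaction started with 50 nM lipoylated fusion substrate plus 15 or 200 μM ATP; 90 min at RT. EDTA stop; Eu-anti-His/anti-pE1/ULight TR-FRET read at 665 nm. IC50 from four-parameter logistic fit.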

PDK1 = PDK1 (Homo sapiens, UniProt Q15118); test: PDK1 biochemical assay
How it was run: (§1)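 Kinetic fluorescence assay (ex 360/em 485 nm) at 30 °C for 240 min using N-terminal GST-tagged kinase at 10 nM. PDK1 (aa 1–436): 6.0 μM ATP, 15 μM AQT0895. PDK4 (aa 1–411): 97 μM ATP, AQT0872. Eleven threefold dilutions (100 μM–1.7 nM final, 2% DMSO), run in duplicate, with a 30 min preincubation before enzyme. No-enzyme background subtracted. IC50 by four-parameter fit of initial rates.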

AT1R = settings: read-out: AT1R Kd; cited from earlier work
human BCKDK [2] = molecular target: T1, human BCKDK; type: binding
How it was run: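 BCKDK biotinylated with BirA during TEV cleavage, then immobilized. At least six twofold dilutions injected at 30 μl/min: 120 s association, ≥300 s dissociation. Double reference subtraction using blank injections. For competition, the same series was run with 20 μM radicicol or 20 μM BT2 in running buffer; reduced signal was read as shared site.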

BCKDK = settings: read-out: Ki as ATP competitive inhibitor of BCKDK; cited from earlier work
PDK4 = PDK4 (Homo sapiens, UniProt Q16654); test: PDK4 biochemical assay
How it was run: as §1

[3] = test system: BCKD–BCKDK complex purified from rat liver; settings: read-out: in vitro IC50 to inhibit the BCKD–BCKDK complex, 500 μM ATP; cited from earlier work
[4] = Biochemical IC50, ATP concentration of 15 μM
[5] = Biochemical IC50 at 200 μM ATP, 200 μM ATP

PDK1, sequence (Q15118 29-436): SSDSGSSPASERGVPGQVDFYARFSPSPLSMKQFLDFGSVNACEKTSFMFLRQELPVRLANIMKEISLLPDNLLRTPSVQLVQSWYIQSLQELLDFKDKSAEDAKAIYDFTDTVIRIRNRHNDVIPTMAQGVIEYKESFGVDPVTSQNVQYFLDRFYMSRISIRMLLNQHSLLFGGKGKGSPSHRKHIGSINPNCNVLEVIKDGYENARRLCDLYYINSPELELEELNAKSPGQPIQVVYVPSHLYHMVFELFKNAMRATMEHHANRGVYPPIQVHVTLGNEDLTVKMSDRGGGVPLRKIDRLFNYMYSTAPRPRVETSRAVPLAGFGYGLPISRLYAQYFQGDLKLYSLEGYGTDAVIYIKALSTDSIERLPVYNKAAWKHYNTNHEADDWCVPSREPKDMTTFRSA
PDK4, sequence (Q16654 whole entry): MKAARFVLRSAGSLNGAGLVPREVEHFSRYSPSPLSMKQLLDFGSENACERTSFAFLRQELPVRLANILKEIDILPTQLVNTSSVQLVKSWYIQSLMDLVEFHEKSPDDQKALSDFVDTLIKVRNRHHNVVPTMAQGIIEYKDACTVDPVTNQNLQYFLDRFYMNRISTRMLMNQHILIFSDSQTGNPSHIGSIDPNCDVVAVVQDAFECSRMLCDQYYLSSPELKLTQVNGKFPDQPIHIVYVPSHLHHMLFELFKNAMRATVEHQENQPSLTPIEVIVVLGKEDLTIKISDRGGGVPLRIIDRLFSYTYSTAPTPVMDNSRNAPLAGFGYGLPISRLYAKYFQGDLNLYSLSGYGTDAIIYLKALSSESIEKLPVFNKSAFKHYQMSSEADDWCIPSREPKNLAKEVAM

| SMILES | IC50 (human BCKDK [1]; [4]) | IC50 (human BCKDK [1]; [5]) | maximum BCKDK inhibition in the biochemical assay (human BCKDK [1]) | further results |
| --- | --- | --- | --- | --- |
| CCC1CN(Cc2ccc(-c3ccccc3-c3nnn[nH]3)cc2)c2ncccc2O1 (racemic) [racemic, 4-((2'-(1H-tetrazol-5-yl)-[1,1′-biphenyl]-4-yl)methyl)-2-ethyl-3,4-dihydro-2H-pyrido[3,2-b][1,4]oxazine] |  |  |  | IC50 (human BCKDK [1]; in vitro biochemical activity): 0.011 ± 0.0025 µM |
| Nc1ncnc2c1ncn2[C@@H]1O[C@H](COP(=O)(O)OP(=O)(O)OP(=O)(O)O)[C@@H](O)[C@H]1O [ATP] |  |  |  | Km (human BCKDK [1]; read-out: Km of ATP, determined in the biochemical assay format): 13.6 ± 0.32 µM |
| O=C(O)c1sc2cc(Cl)ccc2c1Cl [BT2, 3,6-dichlorobenzo[b]thiophene-2-carboxylic acid] | 0.96 ± 0.33 µM | 0.9 ± 0.37 µM | ~75% | IC50 (PDK1): 79 µM |
| CCC1CN(Cc2ccc(-c3ccccc3-c3nnn[nH]3)cc2)c2ncccc2O1 (centres unmarked) [compound 1, 4-((2'-(1H-tetrazol-5-yl)-[1,1′-biphenyl]-4-yl)methyl)-2-ethyl-3,4-dihydro-2H-pyrido[3,2-b][1,4]oxazine] | 0.0069 ± 0.0025 µM | 0.021 ± 0.006 µM | 100% |  |
| CCC1CN(Cc2ccc(-c3ccccc3-c3nnn[nH]3)cc2)c2ncccc2O1 (centres unmarked) [compound 1∗, 4-((2'-(1H-tetrazol-5-yl)-[1,1′-biphenyl]-4-yl)methyl)-2-ethyl-3,4-dihydro-2H-pyrido[3,2-b][1,4]oxazine] |  |  |  | IC50 (human BCKDK [1]; in vitro biochemical activity): 0.032 ± 2e-05 µM |
| COc1ccc(-c2nnn[nH]2)cc1 [fragment 1, 5-(4-methoxyphenyl)-1H-tetrazole] | 205 ± 51 µM | 232 ± 28 µM |  |  |
| Cc1ccc(-c2ccccc2-c2nnn[nH]2)cc1 [fragment 2, 5-(4′-methyl-[1,1′-biphenyl]-2-yl)-1H-tetrazole] | 37.3 ± 7.1 µM | 38.7 ± 3.7 µM |  |  |
| CCCc1nc(C(C)(C)O)c(C(=O)O)n1Cc1ccc(-c2ccccc2-c2nnn[nH]2)cc1 [olmesartan acid] |  |  |  | IC50 (human BCKDK [1]; read-out: In vitro IC50, Supplementary Table 1, BDK inhibition): 43.7 µM; Kd (AT1R): 0.0069 µM |
| C[C@@H]1C[C@H]2O[C@@H]2/C=C\C=C\C(=O)Cc2c(Cl)c(O)cc(O)c2C(=O)O1 [radicicol] | 25 ± 3.8 µM | 110 ± 21 µM | 100% | Kd (human BCKDK [2]): 1.47 µM |
| CCCCC(=O)N(Cc1ccc(-c2ccccc2-c2nnn[nH]2)cc1)[C@H](C(=O)O)C(C)C [valsartan] | 1.7 ± 1.9 µM | 7.7 ± 4.4 µM | 100% | Ki (BCKDK): 1.36 µM; IC50 (PDK4): 78 µM; IC50 [3]: 37.3 µM |
